# KCNQ1 pot: human KCNQ1 channel potentiation or activation. P51787. CHO-K1 KCNQ1, thallium flux FluxOR fluorescence; active compounds read high. B-score at 10 µM. actives 0.35% (n = 310,000). AID 2648;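 active = fluorescence ratio B-score, a plate-corrected score, at least three library SD, with initial intensity B-score within 5 SD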
#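 Material: CHO-K1 cells stably expressing KCNQ1. Medium: assay buffer for compound exposure, DMSO matched across wells. Reagent: K+/Tl+ depolarizing stimulus. Compound dosing: single-concentration screen. Times: 37 °C overnight plating, 90-min dark dye load, 20-min compound pretreatment. Technique: FluxOR Tl+ flux fluorescence.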
# KCNK9 block: blocks the human KCNK9 two-pore domain potassium channel; actives 1.2% (n = 310,000); B-score at 10 µM; HEK293 KCNK9, FluxOR thallium flux fluorescence; active compounds read low; Q9NPC2; AID 488922;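 active = ratio B-score over 3 SD below the library mean, with starting fluorescence within 5 SD of its mean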;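 note: negative B-score means less thallium flux so channel inhibition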
# Kir21 block: inhibitors of mouse Kir2.1 inward-rectifier potassium channel; HEK293-Kir2.1, FluxOR thallium flux fluorescence; active compounds read low; actives 0.85% (n = 310,000); B-score at 10 µM;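 active = fluorescence ratio B-score at or below minus 3 SD of library scores, with starting-brightness B-score within 2 SD, cut at about -4.2 in these data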;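 note: channel flux triggered by added potassium and thallium sulfate stimulus; B-score of peak minus minimum fluorescence over baseline after thallium stimulus; more negative B-score means stronger Kir2.1 block with less thallium influx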
# hERG protect: hERG (human) protection from proarrhythmic block. activation (rescue from dofetilide block), less the hit threshold, % at 10 µM. Q12809. actives 0.51% (n = 310,000). AID 1511. CHO-hERG, FluxOR thallium flux, dofetilide IC70 present;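 active = activation above the mean of controls blocked by dofetilide plus 5 SD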;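 note: thallium influx through hERG after potassium depolarization seen as dye fluorescence rise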
# KCNQ1 block: inhibitors of human KCNQ1 potassium channel | P51787 | CHO-K1 KCNQ1, FluxOR thallium flux fluorescence; active compounds read high | B-score at 10 µM | actives 1.3% (n = 310,000) | AID 2642;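 active = compounds whose thallium flux B-score, printed positive for inhibition, exceeds three library SD while starting fluorescence stays within three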;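 note: channel opened by potassium depolarization with thallium stimulus after 20 min compound exposure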
# KCNK3 block: human KCNK3 channel inhibition, primary screen; B-score at 10 µM; actives 0.84% (n = 340,000); CHO-KCNK3 thallium flux, FluxOR fluorescence; active compounds read low; O14649;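 active = B-score under library mean minus 4 SD, starting fluorescence ratio at most library mean plus 5 SD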;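 note: more negative B-score means stronger inhibition of thallium flux through KCNK3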
# Target sequence (O14649 whole entry, looked up): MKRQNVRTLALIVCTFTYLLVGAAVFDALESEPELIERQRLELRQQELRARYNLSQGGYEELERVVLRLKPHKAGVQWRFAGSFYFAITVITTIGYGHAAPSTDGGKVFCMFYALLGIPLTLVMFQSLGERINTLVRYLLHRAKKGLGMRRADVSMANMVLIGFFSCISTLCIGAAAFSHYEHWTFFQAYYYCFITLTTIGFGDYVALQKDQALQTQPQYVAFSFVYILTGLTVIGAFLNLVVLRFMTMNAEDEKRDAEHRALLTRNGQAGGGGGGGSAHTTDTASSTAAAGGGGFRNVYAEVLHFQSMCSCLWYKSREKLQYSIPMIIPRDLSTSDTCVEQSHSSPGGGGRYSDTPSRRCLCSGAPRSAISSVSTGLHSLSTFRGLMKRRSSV
# KCNK9 block conf: confirmation of human KCNK9 potassium channel inhibitors | shares compounds with KCNK9 block | HEK293 KCNK9 cells, FluxOR thallium flux fluorescence | inhibition, % at 10 µM | actives 43% (n = 4,900) | AID 492992;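 active = thallium signal inhibited by more than 5 SD of the compound-free buffer control wells, on both duplicate plates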;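 note: 0% = assay buffer control wells without compound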
# Kir2-1 spec: mouse Kir2.1 off-target activity of KCNK9 modulators | Kir2.1 cells, FluxOR thallium flux fluorescence | shares compounds with KCNK9 block | inhibition, % at 10 µM | actives 4% (n = 4,900);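 active = thallium signal drop more than 5 SD beyond the mean of the no-compound control wells, seen in both duplicate plates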;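 note: signal is fluorescence rise after thallium addition divided by baseline fluorescence; plate controls were assay buffer only for no effect and full block by chlorpromazine control for full effect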
# KCNK9 uninduced: non-induced cell nonspecific activity of KCNK9 modulators; actives 40% (n = 4,900); shares compounds with KCNK9 block; AID 492997; inhibition, % at 10 µM; non-induced KCNK9-HEK293, FluxOR thallium flux;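 active = thallium signal drop beyond 5 SD of the untreated control mean, on both duplicate plates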;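 note: plate controls were buffer only IC0 wells for no effect and SID17386958 at its maximal inhibitory level for full effect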
# KCNK3 confirm: human KCNK3 channel inhibition, confirmation assay | shares compounds with KCNK3 block | ratio percent of control, % at 10 µM | AID 651638 | actives 99% (n = 2,400) | CHO-KCNK3 thallium flux, FluxOR fluorescence; 0% buffer, 100% carvedilol maximal block;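 active = ratio percent of control, averaged over triplicates, above buffer control mean plus 5 SD, cut at about 64% in these data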;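 note: ratio is the fluorescence rise from min to max over baseline after thallium stimulus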
# KCNK3 noninduced: activity in cells without induced KCNK3 expression; shares compounds with KCNK3 block; non-induced KCNK3 parental cells, FluxOR thallium flux; active compounds read low; thallium flux ratio (lower = more inhibition) at 10 µM; actives 40% (n = 2,400);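 active = thallium flux ratio, averaged over three wells, more than 5 SD below the buffer control mean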;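 note: host cells are CHO cells without KCNK3 induction; ratio is peak minus trough fluorescence over baseline then normalized to buffer controls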
# An asterisk follows results filed as active; i = inactive; · = no result given; ! = a repeat was not active. Most compounds without a hit are left out; they make up all but 3.7% or so of the library.
SMILES,KCNQ1 pot,KCNK9 block,Kir21 block,hERG protect,KCNQ1 block,KCNK3 block,KCNK9 block conf,Kir2-1 spec,KCNK9 uninduced,KCNK3 confirm,KCNK3 noninduced
CC(C)(c1ccccc1)c1ccc(OCCn2cnc3ccccc3c2=O)cc1,i,i,-0.77,-10,i,-13*,i,i,40%*,73*,0.15*
COc1ccc(Oc2nc(C)cc(C)c2S(C)(=O)=O)cc1,i,i,0.04,-10,i,i,·,·,·,·,·
O=C(OCC(=O)N(CCc1ccccc1)Cc1ccccc1)c1ccccc1NCCO,i,-9.5*,0.09,-20,i,-9.9*,56%*,i,i,95*,i
Cc1ccc(Cl)cc1NC(=S)N(Cc1ccco1)C(C)c1cccs1 (stereo unspecified),i,-9.6*,-0.51,-9,i,-11*,47%*,i,37%*,124*,0.15*
COc1ccc(CN2CCN(CCSc3ccc(C)cc3)CC2)c(OC)c1OC,i,i,0.33,-2,i,i,i,i,i,·,·
Cc1ccc(C)c(-c2csc(N/N=C/c3ccco3)n2)c1,i,-8.9*,-1.7,-7,i,-11*,38%*,i,27%*,115*,0.16*
CC(=O)Nc1sc(C)c(C)c1C(=O)OCCOc1ccccc1,i,-13*,1.5,-8,i,-11*,46%*,i,46%*,125*,0.13*
O=C(Nc1ccc(Br)cn1)c1cccc2ccccc12,i,i,2.5,-4,i,i,·,·,·,·,·
CNC(=S)NNC(=O)COc1cccc(C)c1C,i,i,-0.34,-1,i,i,·,·,·,·,·
CC(C)OC(=O)CC(=O)CSc1nc2c(c(-c3cccs3)c1C#N)CCC2,i,i,1.1,-6,i,i,·,·,·,·,·
Cc1ccc(CN=C(N)Nc2nc(C)cc(C)n2)cc1,i,i,-1.9,-24,i,i,·,·,·,·,·
Nc1nc(NS(=O)(=O)c2ccc(Cl)cc2)nn1-c1ccccc1,i,i,-0.6,-6,i,i,·,·,·,·,·
COc1ccccc1OCCOCCN1CCCC1,i,i,0.15,-8,i,i,·,·,·,·,·
CCc1ccc(-c2cc(C)no2)cc1S(=O)(=O)N1CCOc2ccccc21,i,-12*,-0.5,-15,i,-15*,38%*,i,42%*,125*,0.14*
COc1ccccc1C/C(N)=N/OC(=O)COc1cccc(C)c1C,i,i,0.27,-2,i,i,i,i,i,·,·
C[C@@H]1CN([C@@H](C)CO)C(=O)c2cccc(NC(=O)Nc3ccc4c(c3)OCO4)c2O[C@H]1CN(C)S(=O)(=O)c1cn(C)cn1,·,·,·,·,·,i,·,·,·,·,·
COc1ccc(C(C(=O)NC2CCCC2)N(Cc2ccccc2)C(=O)c2nsc(Cl)c2Cl)cc1 (stereo unspecified),i,i,-1.2,-7,i,i,·,·,·,·,·
CC1(C)CC(=O)C=C(Nc2cccc(Cl)c2Cl)C1,i,i,-0.01,-5,i,i,·,·,·,·,·
CC1CCC(C(C)C)C(OC(=O)Cn2c(-c3ccc(Br)cc3)[n+](C)c3ccccc32)C1 (stereo unspecified),i,-13*!,-15*,-31,10*,-16*,66%*,82%*,i,132*,i
CCN(C[C@H]1N[C@@](CC)(C(=O)OC)[C@H]2C(=O)N(Cc3ccccc3)C(=O)[C@@H]12)C(=O)c1ccc(C(C)(C)C)cc1,·,·,·,·,·,i,·,·,·,·,·
CCOC(=O)C1=C(CC)Nc2ccccc2N/C1=N\S(=O)(=O)c1ccc2ccccc2c1,i,i,0.1,-17,i,i,i,i,i,·,·
CCC(C)Nc1nc(N)c([N+](=O)[O-])c(Nc2cc(OC)ccc2OC)n1 (stereo unspecified),i,-9.7*,0.91,-14,i,i,40%*,i,i,136*,0.13*
CC(=O)Oc1ccc2ccc(=O)oc2c1,i,i,-0.3,-4,i,i,·,·,·,·,·
Cc1ccc(NC(=O)c2cnccn2)cc1C,i,i,-1.8,-6,i,i,·,·,·,·,·
CCOc1ccccc1NC(=O)C(Sc1ccccc1)c1ccccc1 (stereo unspecified),i,-8.4*,2.8,-16,i,-8.7*,i,i,40%*,95*,0.15*
SMILES,KCNQ1 pot,KCNK9 block,Kir21 block,hERG protect,KCNQ1 block,KCNK3 block,KCNK9 block conf,Kir2-1 spec,KCNK9 uninduced,KCNK3 confirm,KCNK3 noninduced
COc1cc(-c2cc(N)n(S(=O)(=O)c3ccc(F)cc3)n2)cc(OC)c1OC,i,i,-0.13,-17,i,i,·,·,·,·,·
CCn1c(C)nc2cc(C(=O)NNC(=O)c3ccc(C)cc3)ccc21,·,·,·,·,·,i,·,·,·,·,·
CC(C)C[C@H](NC(=O)c1nc[nH]c1C(=O)NCC(=O)OCc1ccccc1)C(=O)OCc1ccccc1,i,i,0.11,-23,i,i,i,i,i,·,·
COc1ccccc1C(=O)Nc1cccc(NC(=O)c2ccccc2C)c1,i,-9.1*,0.76,-15,i,-12*,54%*,i,30%*,84*,i
CC(C)CSc1nc(N2CCOCC2)c2c(c1C#N)CC(C)(C)SC2,·,·,·,·,·,i,·,·,·,·,·
COc1ccc(Cn2nnnc2C(c2ccccn2)N2CCN(c3cc(Cl)ccc3C)CC2)cc1 (stereo unspecified),i,-11*,0.31,-1,i,-9.5*,44%*,i,44%*,101*,i
CCOc1ncccc1C(=O)Nc1cccc(-c2nc3cccnc3s2)c1,i,-10*,0.05,-11,i,-9.6*,i,i,i,101*,i
CCOC(=O)COc1c(OC)cc(Cl)cc1C1Nc2ccccc2C(=O)N1c1ccccc1 (stereo unspecified),i,-11*,-0.35,-6,i,-11*,56%*,i,36%*,107*,0.14*
CCOC(=O)c1ccc(N2C(=O)c3n[nH]c(-c4ccco4)c3C2c2ccc([N+](=O)[O-])cc2)cc1 (stereo unspecified),i,-8.3*,-0.01,-5,i,-9.8*,56%*,i,42%*,138*,0.11*

# Source: PubChem
